# m5-HT2A agonist: agonists of mouse serotonin 5-HT2A receptor (HTR2A); CHO-K1 mHTR2A beta-arrestin complementation, luminescence; percent of 30 µM serotonin response; 360,000 compounds, 0.66% hits; activation, % at 7.6 µM;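 active means activation above a run cutoff, the mean activation of all tested compounds plus 3 SD, cut at about 14% in these data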;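 further: 0% = plate median of compound wells and 100% = 30 µM serotonin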
# CHRM1 antagonist: human CHRM1 antagonism | P11229 | CHO-K1 hM1, Fluo-8 calcium fluorescence, ACh EC80 antagonist | inhibition, % at 3 µM | 360,000 compounds, 1.3% hits;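 active means percent inhibition above its own plate's cutoff, namely the mean of that plate's compound wells plus 3 SD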;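 further: peak over basal fluorescence ratio during 140 s after agonist addition; 0% = ACh EC80 plus DMSO and 100% = DMSO alone without agonist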
# TAAR1 agonist: human TAAR1 agonism. Q96RJ0. CHO RD-HGA16 TAAR1, Fluo-8 calcium fluorescence; vehicle wells 0%, saturating PEA agonist 100%. activation, % at 3 µM. 360,000 compounds, 0.99% hits. AID 624467;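 active means activation above the mean activation of all test compounds in the run plus 3 SD, cut at about 38% in these data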
# Target sequence (Q96RJ0 whole entry, looked up): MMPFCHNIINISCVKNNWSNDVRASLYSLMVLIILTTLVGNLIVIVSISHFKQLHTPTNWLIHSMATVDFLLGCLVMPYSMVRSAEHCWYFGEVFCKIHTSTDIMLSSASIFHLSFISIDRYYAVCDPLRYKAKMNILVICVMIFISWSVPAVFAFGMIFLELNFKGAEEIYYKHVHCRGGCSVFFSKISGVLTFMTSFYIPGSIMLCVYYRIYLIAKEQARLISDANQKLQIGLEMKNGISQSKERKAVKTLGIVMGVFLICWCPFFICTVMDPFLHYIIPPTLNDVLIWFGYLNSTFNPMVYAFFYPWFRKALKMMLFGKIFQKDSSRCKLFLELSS
#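 Assay system – CHO-derived RD-HGA16 cells with stable Gα16 and human TAAR1 · Compound dosing – one-point dosing at 3 µM (nominal) · Incubation – 17-24 h seeding, 75 min 37 °C dye, 30 min RT · Measured by – kinetic Fluo-8 calcium fluorescence · Control set – DMSO vehicle as 0%, PEA at EC100 as 100% · Repeats – single well for each compound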
# TAAR1 antagonist: antagonists of human TAAR1; Q96RJ0; CHO RD-HGA16 TAAR1, Fluo-8 calcium fluorescence, antagonist; inhibition, % at 3 µM; 360,000 compounds, 1.5% hits;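 active means inhibition above a per-plate cutoff, the mean inhibition of test compounds on that plate plus 3 SD, cut at about 49% in these data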;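 further: 0% = DMSO plus EC80 beta-PEA response and 100% = DMSO alone without agonist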
#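 Material: CHO RD-HGA16 cells bearing hTAAR1; compound dosing: one-point dosing, 3 µM nominal final; schedule: dye loading 75 min at 37 °C, then 30 min room temperature; measured by: calcium fluorescence with Fluo-8; control set: vehicle and agonist controls; replication: n of 1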
# CHRM1 PAM: human CHRM1 positive allosteric modulation | P11229 | CHO-K1 hM1, Fluo-8 calcium fluorescence, ACh EC20; 0% = ACh EC20, 100% = maximal ACh | activation, % at 3 µM | 360,000 compounds, 0.088% hits; in the data active means activation above about 19%, passing the limit was not always enough
# M1 ag: activates human CHRM1 receptor; 360,000 compounds, 0.33% hits; AID 588814; CHO-K1 hM1, Fluo-8 calcium fluorescence, agonist mode; 0% DMSO, 100% acetylcholine EC100; P11229; activation, % at 3 µM;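 active means activation above the run's mean compound activation plus 3 SD, cut at about 16% in these data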;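 further: peak over basal fluorescence ratio within a 140 s kinetic read after compound addition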
# OPRM1 ag: activates human mu opioid receptor in HTR2A counterscreen | 2,300 compounds, 5.3% hits | activation, % at 9.3 µM | U2OS OPRM1 beta-arrestin PathHunter, luminescence; DMSO 0%, DAMGO 9.3 µM 100% | shares compounds with m5-HT2A agonist;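 active means mean activation above the mean of DMSO-only wells plus 3 SD, cut at about 0.5% in these data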
# Target sequence (P35372 whole entry, looked up): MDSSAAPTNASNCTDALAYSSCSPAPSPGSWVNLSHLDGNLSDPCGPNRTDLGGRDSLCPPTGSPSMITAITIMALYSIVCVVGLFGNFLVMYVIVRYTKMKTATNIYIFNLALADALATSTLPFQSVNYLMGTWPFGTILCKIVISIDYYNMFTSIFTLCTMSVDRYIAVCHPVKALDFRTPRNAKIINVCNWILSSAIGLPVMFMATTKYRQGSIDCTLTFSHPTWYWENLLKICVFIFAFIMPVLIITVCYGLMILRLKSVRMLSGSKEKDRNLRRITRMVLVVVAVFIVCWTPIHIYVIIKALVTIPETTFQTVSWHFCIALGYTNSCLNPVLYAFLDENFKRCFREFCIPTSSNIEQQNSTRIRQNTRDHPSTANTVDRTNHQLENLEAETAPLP
# HTR2A ag conf: confirmation of mouse HTR2A serotonin receptor agonists. CHO-K1 PathHunter beta-arrestin recruitment, luminescence; DMSO 0%, 30 µM serotonin 100%. 2,300 compounds, 19% hits. activation, % at 7.6 µM. shares compounds with m5-HT2A agonist;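 active means mean activation across triplicates above the hit threshold derived in the original primary screen, cut at about 15% in these data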
# Starred values were filed as active, the others as inactive; nt = no result shown. In the library only some 3.9% were active in any assay of this set; here they are far more common.
SMILES,m5-HT2A agonist,CHRM1 antagonist,TAAR1 agonist,TAAR1 antagonist,CHRM1 PAM,M1 ag,OPRM1 ag,HTR2A ag conf
CN(C)S(=O)(=O)c1ccc(Cl)c(C(=O)NC2=NCCS2)c1,1.5,-9.0,6.2,-10.9,12.3,-5.4,nt,nt
COc1ccc(-c2c(-c3cc(OC)cc(OC)c3)n(C)c3ccc(-c4ccc5[nH]ccc5c4)cc23)cc1,21.7*,3.2,9.1,-10.5,-0.8,0.5,-0.5,-3.5
O=C(NC(=S)NC1CCCCCCCCCCC1)c1cccnc1,17.0*,-7.5,12.6,-18.0,9.2,-3.2,-0.3,1.2
CCOC(=O)C1(Cc2ccccc2)CCCN(C(=O)c2ccc(-n3ccnc3)cc2)C1 (stereo unspecified),-9.6,9.3,4.3,15.8,-2.3,-2.3,nt,nt
CC(C)Cc1cc(C(=O)Nc2ccc(F)cc2F)no1,17.5*,-10.2,1.7,8.1,-3.2,-6.6,-0.6,-2.5
COc1cc(CN2CCC(n3nccc3NC(=O)C3CC3)CC2)cc(OC)c1,1.2,-15.9,0.9,-7.8,12.7,-1.6,nt,nt
CCOC(=O)C1=C(N)Oc2cc(O)ccc2C1c1ccc(C)cc1 (stereo unspecified),30.9*,-7.6,-2.2,-6.0,0.2,-1.8,1.1*,-1.0
COc1cc2oc(=O)cc(CN3CCN(c4ccc(Cl)c(Cl)c4)CC3)c2cc1Cl,25.1*,-10.2,1.2,-7.2,-4.0,4.4,-0.7,9.5
O=C1C2C(c3cccc(/C=C/c4ccccc4)c3)CC=CC2C(c2ccc(C(F)(F)F)cc2)N1Cc1ccccc1 (stereo unspecified),17.3*,-11.9,0.1,-1.3,3.5,-3.9,-0.6,-4.9
CC(=O)c1cccc(NC(=O)NN2CCN(C)CC2)c1,0.6,13.4,-0.6,8.4,-13.7,-6.5,nt,nt
CC(N)c1csc(Nc2ccc(C(=O)c3ccccc3)cc2)n1 (stereo unspecified),3.6,-15.1,27.6,-24.1,7.7,-2.2,nt,nt
O=C1C2C(c3cccc(/C=C/c4ccccc4)c3)CC=CC2C(c2ccc3ccccc3c2)N1Cc1ccccc1 (stereo unspecified),2.1,12.6,1.8,8.9,-5.6,-4.0,nt,nt
O=C(c1ccc(NS(=O)(=O)c2ccccc2)cc1)N1CCCCCC1,17.4*,-3.8,4.1,16.1,2.5,-3.0,-0.5,-2.2
CCOC(=O)CC1C(=O)NCCN1C(=S)NC(=O)c1ccccc1OC (stereo unspecified),15.6*,-9.4,0.6,-20.2,9.5,-0.7,-0.8,-3.2
COc1cc(/C=C/C(=O)OCC(=O)NC(C)c2ccccc2)cc(OC)c1OC (stereo unspecified),14.9*,-15.8,2.2,2.1,2.3,-0.4,-0.1,9.3
O=C(NC(C(=O)N/N=C/c1cc([N+](=O)[O-])ccc1O)c1n[nH]c(=O)c2ccccc12)c1ccccc1 (stereo unspecified),-22.6,-9.2,3.0,-1.2,7.1,-2.1,nt,nt
Cc1nc2c(-c3ccccc3)c(C)[nH]n2c(=O)c1Cc1ccccc1,59.4*,-7.8,9.9,21.9,-1.7,-6.6,-0.5,32.5*
Cc1ccc(NC(=O)CCCCCC2NC(=O)NC2C)cc1 (stereo unspecified),2.8,-8.4,nt,nt,6.4,-3.8,nt,nt
CC(NC(=O)c1ccc2ccccc2n1)c1ccc(S(N)(=O)=O)cc1 (stereo unspecified),16.6*,-7.3,0.3,0.5,10.6,-1.1,-0.1,0.9
COC(=O)CSc1ccc(S(=O)(=O)N2CCC(C)CC2)cc1[N+](=O)[O-],16.8*,-27.4,-3.5,17.1,12.1,-5.5,-0.4,-4.3
COC(=O)c1ccc2c(=O)n(CCN3CCOCC3)c(SCC(=O)NCc3ccccc3)nc2c1,15.8*,2.7,-0.6,-28.8,3.0,-3.7,-0.6,-4.9
C=CCn1nnnc1SCC(=O)Nc1cccc(C(F)(F)F)c1,6.3,0.2,-0.1,5.8,5.4,-2.8,nt,nt
Cc1cc(C=O)sc1[B-](F)(F)F,14.5*,-11.3,0.5,-9.2,12.7,2.9,-0.3,10.2
CCS(=O)(=O)N1CCC(C(=O)NCCCN2CCN(c3ccccc3F)CC2)CC1,15.8*,-19.0,-0.1,-10.9,4.8,-10.7,-0.6,54.3*
O=C(Nc1ccccc1O)c1c(O)c2c([nH]c1=O)CCCC2,15.0*,8.7,3.0,7.9,1.3,-5.5,0.8*,5.3
SMILES,m5-HT2A agonist,CHRM1 antagonist,TAAR1 agonist,TAAR1 antagonist,CHRM1 PAM,M1 ag,OPRM1 ag,HTR2A ag conf
CN1CCc2cccc3c2[C@H]1Cc1ccc(O)c(O)c1-3,44.1*,45.4,18.0,-19.9,-26.4,-6.3,-0.3,125.0*
O=C(CN1CCc2ccccc21)NN1CC(=O)N(c2ccccc2)CC1=O,18.9*,-16.1,-0.4,-11.4,16.8,-0.3,-0.6,-4.1
CCC(C)(C)NC(=O)C(c1ccccn1)N(C(=O)c1csnn1)c1ccc(C)cc1 (stereo unspecified),-4.8,-5.0,1.3,-8.3,6.9,-3.5,nt,nt
COC(=O)C1=C(C)N(Cc2ccc(C(F)(F)F)cc2)C(=NCc2ccc(C(F)(F)F)cc2)NC1c1ccccc1C(F)(F)F (stereo unspecified),nt,nt,3.0,-31.1,nt,nt,nt,nt
CC1COC(c2cccn2Cc2ccccc2Cl)=N1 (stereo unspecified),24.3*,15.4,19.1,-10.6,-9.5,-5.7,-0.3,-2.4
Cc1cc(C)nc(-n2nc(C)cc2NC(=O)CN2CCCC2)n1,-1.6,-3.9,9.1,1.8,3.0,-5.3,nt,nt
Cc1nc2sc(C(c3ccco3)N3CC(C)OC(C)C3)c(O)n2n1 (stereo unspecified),23.4*,12.8,12.1,0.3,-1.6,-2.6,-0.4,-2.9
CCC(NS(=O)(=O)c1ccc(OC)cc1)C(=O)NCCc1ccccc1 (stereo unspecified),1.1,-28.6,-0.8,-11.2,12.0,-1.2,nt,nt
COc1ccc(COC(=O)C2=C(C)NC(=O)NC2c2cccc(Br)c2)cc1 (stereo unspecified),15.7*,0.1,2.2,7.3,2.8,-2.9,-0.5,15.6*
CCOC(=O)N1CCN(S(=O)(=O)c2ccc(Cl)cc2)CC1,8.9,-14.0,-0.5,-26.7,11.4,1.3,nt,nt
CSc1ccc(S(=O)(=O)N(C)Cc2ccccc2)cc1,-3.7,1.0,8.8,28.4,-10.5,-5.8,nt,nt
CCOC(=O)C1(Cc2cccc(Cl)c2)CCCN(C(=O)c2cc(C)n(C)n2)C1 (stereo unspecified),16.7*,-11.1,1.1,-39.4,7.8,-3.0,-0.8,-2.2
COC(=O)CN(C#N)c1nc(NCc2ccccc2)nc(OC)n1,4.6,-9.8,-0.7,5.3,12.6,-4.3,nt,nt
